For assay [1], the target named is T1, 5-hydroxytryptamine receptor 1A (Rattus norvegicus, UniProt P19327).
T1 sequence (P19327 whole entry): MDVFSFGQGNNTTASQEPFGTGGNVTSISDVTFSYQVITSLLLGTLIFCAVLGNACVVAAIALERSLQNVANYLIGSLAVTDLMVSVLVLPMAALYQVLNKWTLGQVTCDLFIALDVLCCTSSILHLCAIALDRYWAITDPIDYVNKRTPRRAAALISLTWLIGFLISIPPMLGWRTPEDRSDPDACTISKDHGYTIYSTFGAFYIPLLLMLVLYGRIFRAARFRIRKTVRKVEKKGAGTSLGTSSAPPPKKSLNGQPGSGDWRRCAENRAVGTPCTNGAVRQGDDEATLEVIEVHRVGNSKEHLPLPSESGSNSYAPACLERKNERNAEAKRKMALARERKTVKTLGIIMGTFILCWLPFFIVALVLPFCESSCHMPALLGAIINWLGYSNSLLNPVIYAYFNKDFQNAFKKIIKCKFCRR
The assay can be described thus: Binding affinity at 5-hydroxytryptamine 1A receptor by the displacement of [3H]8-OH-DPAT in rat brain. The assay is classed as tissue-based. Put shortly:
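Rat brain membranes washed in 50 mM Tris-HCl pH 7.4, with a 37 °C 10 min incubation to remove endogenous 5-HT, used at 10 mg wet tissue/mL. Incubated 15 min at 37 °C with 1 nM [3H]-8-OH-DPAT, 3 mM CaCl2 and pargyline. Filtered and counted; 10 µM 5-HT defined nonspecific binding. IC50 from four-parameter logistic fit, converted to Ki by Cheng-Prusoff; mean ± SEM of N experiments.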
A general note: Loss of bound radioactivity is the signal in a displacement assay; it reports binding, not function.

Assay [2] concerns the target Serotonin (5-HT) receptor (Rattus norvegicus) (UniProt P35563+P35365+P32305+P31388+Q9JJ16+P28564+P30994+Q62758+P08909+P14842+P30940+P35364+P19327+P28565). Nature of the assay: Dose corresponding to half-maximal decrease of 5-HTP formation in the limbic and striatal parts of rat brain. The assay is classed as functional, tissue-based.
The subject of assay [3] is Rattus norvegicus. Nature of the assay: In vivo accumulation of 5-HTP in brain stem of rat brain at a dose of 53 umol/kg. The assay is classed as functional. Put shortly:
(§1)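 Hydrochlorides given sc in the neck (5 mL/kg) to rats, either untreated or reserpine-pretreated (5 mg/kg sc, 6 h before). Decarboxylase inhibitor NSD 1015 (100 mg/kg ip or 60 mg/kg sc) given 30 min later; rats decapitated after another 30 min. Striatum, limbic system, hemispheres and brain stem dissected on ice and homogenized in 0.1 M perchloric acid with α-methyl-DOPA internal standard. DOPA, DA, 5-HTP and 5-HT measured by ion-pair reversed-phase HPLC with electrochemical detection.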

Assay [4] has as its system Rattus norvegicus. Nature of the assay: In vivo accumulation of 5-HTP in striatum of rat brain at a dose of 53 umol/kg. The assay is classed as functional. Put shortly: as §1
In assay [5] the test system is Rattus norvegicus. The assay can be described thus: In vivo accumulation of 5-HT in striatum of rat brain at a dose of 53 umol/kg. The assay is classed as functional. The method in brief: as §1
Assay [6] deals with Rattus norvegicus. Nature of the assay: In vivo accumulation of 5-HTP in hemisphere of rat brain at a dose of 53 umol/kg. The assay is classed as functional. The method in brief: as §1
The subject of assay [7] is Rattus norvegicus. Nature of the assay: In vivo accumulation of DA in striatum of rat brain at a dose of 53 umol/kg. The class given is functional. The method in brief:
as §1

The test system of assay [8] is Rattus norvegicus. The assay can be described thus: In vivo accumulation of DOPA in striatum of rat brain at a dose of 53 umol/kg. The assay is classed as functional. Put shortly:
(§2)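 Rats, reserpine-pretreated (5 mg/kg, i.e. 9 μmol/kg sc, 6 h before) or nonpretreated, given test hydrochloride sc in the neck (injection volume 5 mL/kg). Decarboxylase inhibitor NSD 1015 (100 mg/kg ip or 60 mg/kg sc) given 30 min later; decapitation after another 30 min. Brain dissected on ice into striatum, limbic system, hemispheres, brain stem. Homogenized in 0.1 M perchloric acid with α-methyl-DOPA internal standard; DOPA measured by ion-pair reversed-phase HPLC with electrochemical detection.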

Assay [9] relates to Rattus norvegicus. Nature of the assay: In vivo accumulation of 5-HTP in limbic of rat brain at a dose of 53 umol/kg. The assay is classed as functional. Put shortly:
as §1

Assay [10] has as its system Rattus norvegicus. Nature of the assay: In vivo accumulation of DOPA in brain stem of rat brain at a dose of 53 umol/kg. The assay is classed as functional. The method in brief: as §1
The test system of assay [11] is Rattus norvegicus. Nature of the assay: In vivo accumulation of 5-HT in limbic of rat brain at a dose of 53 umol/kg. The assay is classed as functional. The method in brief: as §1
The test system of assay [12] is Rattus norvegicus. The assay can be described thus: In vivo accumulation of DA in striatum of rat brain at a dose of 63 umol/kg. The class given is functional. The method in brief:
as §1

The test system of assay [13] is Rattus norvegicus. The assay can be described thus: In vivo accumulation of DOPA in brain stem of rat brain at a dose of 63 umol/kg. The assay is classed as functional. Put shortly:
as §1

The subject of assay [14] is Rattus norvegicus. The assay can be described thus: In vivo accumulation of 5-HT in striatum of rat brain at a dose of 63 umol/kg. The class given is functional. Put shortly: as §1
The subject of assay [15] is Rattus norvegicus. Nature of the assay: In vivo accumulation of 5-HTP in hemisphere of rat brain at a dose of 63 umol/kg. The class given is functional. The method in brief: as §1
Assay [16] concerns Rattus norvegicus. The assay can be described thus: In vivo accumulation of DOPA in striatum of rat brain at a dose of 63 umol/kg. The assay is classed as functional. The method in brief:
as §2

The subject of assay [17] is Rattus norvegicus. Nature of the assay: In vivo accumulation of 5-HTP in brain stem of rat brain at a dose of 63 umol/kg. The assay is classed as functional. The method in brief: as §1
Assay [18] deals with Rattus norvegicus. The assay can be described thus: In vivo accumulation of 5-HTP in limbic of rat brain at a dose of 63 umol/kg. The class given is functional. Put shortly:
as §1

The subject of assay [19] is Rattus norvegicus. Nature of the assay: In vivo accumulation of 5-HT in limbic of rat brain at a dose of 63 umol/kg. The assay is classed as functional. The method in brief: as §1
Assay [20] concerns the target T2, Dopamine receptor (Rattus norvegicus) (UniProt P25115+P19020+P30729+P18901+P61169). The assay can be described thus: In vivo accumulation of DOPA in limbic of rat brain at a dose of 63 umol/kg. The class given is functional, organism-based. The method in brief:
as §2

Assay [21] concerns Rattus norvegicus. Nature of the assay: In vivo accumulation of 5-HTP in striatum of rat brain at a dose of 63 umol/kg. The class given is functional. The method in brief:
as §1

The subject of assay [22] is Rattus norvegicus. Nature of the assay: In vivo accumulation of DOPA in hemisphere of rat brain at a dose of 63 umol/kg. The class given is functional. The method in brief: as §2
The target in assay [23] is T2, Dopamine receptor (Rattus norvegicus). The assay can be described thus: In vivo accumulation of DOPA in hemisphere of rat brain at a dose of 53 umol/kg. The class given is functional, organism-based. The method in brief:
as §2

SMILES strings stand for the structures. “And” between values parts separate entries of the source, which are not always exact repeats. Equal values may be shown once.

Consider `CCCN(CCC)[C@H]1Cc2c(O)cccc2C[C@H]1C` (racemic), for which the Ki (as a rule, a measure of affinity in units of concentration, obtained from inhibition or displacement) in assay [1] was determined as 656 nM. In other words, the sub-micromolar range.

For the compound `CCCN(CCC)[C@@H]1Cc2c(O)cccc2C[C@@H]1C`, the inhibitory constant (Ki) in assay [1] was determined as 394 nM. Besides, the ED50 (usually the midpoint of the dose-response relation) in assay [2] came to 0.02 mg/kg.

As for `CCCN1CCC[C@@H]2Cc3cccc(O)c3C[C@H]21` [listing 1 of 2 here], the Control in the assay with Rattus norvegicus [3] was determined as 91.9%; in the assay with Rattus norvegicus [4] it was 85%; in the assay on Rattus norvegicus [5] it was 132%; with Rattus norvegicus [6] it was 92.2%; in the assay on Rattus norvegicus [7] it was 114.5%; in the assay on Rattus norvegicus [8] it was 66.1%. For the same compound, the Control in the assay on Rattus norvegicus [9] is 88%; with Rattus norvegicus [10], 125.1%; in the assay on Rattus norvegicus [11], 114.3%.

As for `CCCN(CCC)[C@@H]1CCc2cccc(O)c2[C@@H]1C`, the Ki in assay [1] was found to be 2.08 nM.

With `CCCN1CCC[C@@H]2Cc3cccc(O)c3C[C@@H]21` [listing 1 of 2 here], the Ki in assay [1] is greater than 10000 nM.

As for `CCCN(CCC)C1Cc2c(O)cccc2CC1(C)C` (racemic), the Ki in assay [1] was greater than 10000 nM. Moreover, the median effective dose (ED50) in assay [2] is greater than 0.05 mg/kg.

Turning to `Oc1cccc2c1C[C@H]1NCCC[C@@H]1C2`, the Control in the assay with Rattus norvegicus [12] is 92.4%; with Rattus norvegicus [13], 91.4%; in the assay on Rattus norvegicus [14], 100.5%; in the assay on Rattus norvegicus [15], 81.9%; in the assay on Rattus norvegicus [16], 84.2%; in the assay with Rattus norvegicus [17], 101.7%. Besides, the Control is 82.3% in the assay with Rattus norvegicus [18]; 89.4% in the assay with Rattus norvegicus [19]; 84.4% and 89.8% in [20]; 96.5% in the assay with Rattus norvegicus [21]; 79% with Rattus norvegicus [22].

With `Oc1cccc2c1C[C@@H]1NCCC[C@H]1C2`, the Control in the assay on Rattus norvegicus [12] amounted to 97.4%; in the assay on Rattus norvegicus [13] it was 90.3%; in the assay on Rattus norvegicus [14], 116%; in the assay with Rattus norvegicus [15], 107.8%; in the assay on Rattus norvegicus [16], 85.3%; with Rattus norvegicus [17], 115.8%. The Control was 104.6% in the assay with Rattus norvegicus [18]; 109.6% in the assay with Rattus norvegicus [19]; 85.7% and 95.5% in [20]; 116.8% in the assay on Rattus norvegicus [21]; 85.2% in the assay on Rattus norvegicus [22].

Consider `CCCN(CCC)[C@H]1Cc2c(O)cccc2C[C@@H]1C`, for which the Ki in assay [1] came out at 49.6 nM.

On to `Oc1cccc2c1C[C@H]1NCCC[C@H]1C2`, for which the Control in the assay on Rattus norvegicus [12] is 92.4%; with Rattus norvegicus [13] it was 94.9%; in the assay on Rattus norvegicus [14] it was 100.5%; with Rattus norvegicus [15], 101.4%; with Rattus norvegicus [16], 84%; in the assay on Rattus norvegicus [17], 106.8%. Besides, the Control in the assay on Rattus norvegicus [18] is 92%; with Rattus norvegicus [19], 89.4%; in assay [20], 82.4% and 85.6%; in the assay on Rattus norvegicus [21], 108.8%; in the assay on Rattus norvegicus [22], 64.2%.

In assay [2], `CCCN1CCC[C@@H]2Cc3cccc(O)c3C[C@@H]21` [listing 2 of 2 here] showed an ED50 greater than 0.05 mg/kg. The compound also displayed a Control in assay [23] of 63%.

For the compound `CCCN(CCC)C1(C)CCc2cccc(O)c2C1` (racemic), the affinity in [1] corresponds to a Ki of 1130 nM. The same compound displayed an ED50 in assay [2] greater than 0.05 mg/kg.

In assay [1], `CCCN(CCC)[C@H]1Cc2c(O)cccc2C[C@@H]1C` (racemic) displayed a Ki of 104 nM. This counts as sub-micromolar.

On to `CCCN1CCC[C@H]2c3c(O)cccc3CC[C@@H]21`, for which the affinity in assay [1] corresponds to a Ki of 3.87 nM.

On to `CCCN1CCC[C@@H]2Cc3cccc(O)c3C[C@H]21` [listing 2 of 2 here], for which, in assay [1], the Ki turned out to be 2810 nM.

In turn, `CCCN(CCC)C1CCc2cccc(O)c2C1C` (racemic) displayed a Ki in assay [1] of 2.84 nM.

In the case of `CCCN1CCC[C@H]2Cc3cccc(O)c3C[C@H]21`, the Control came out at 110.3% with Rattus norvegicus [3]; 81% with Rattus norvegicus [4]; 100% with Rattus norvegicus [5]; 103.9% in the assay with Rattus norvegicus [6]; 81.3% in the assay with Rattus norvegicus [7]; 67.2% in the assay on Rattus norvegicus [8]. Besides, the values for the Control in the assay on Rattus norvegicus [9], with Rattus norvegicus [10] and in the assay on Rattus norvegicus [11] were 92.6%, 126.9% and 102.9%, respectively.

The values are drawn from ChEMBL document CHEMBL1125228, “A 3-D model for 5-HT1A-receptor agonists based on stereoselective methyl-substituted and conformationally restricted analogues of 8-hydroxy-2-(dipropylamino)tetralin” (J Med Chem, 1991).
